The values that follow come from ChEMBL document CHEMBL1139304, “Synthesis, antichagasic in vitro evaluation, cytotoxicity assays, molecular modeling and SAR/QSAR studies of a 2-phenyl-3-(1-phenyl-1H-pyrazol-4-yl)-acrylic acid benzylidene-carbohydrazide series” (Bioorg Med Chem, 2009).

Active and inactive are the calls of the source. The calls are words filed in the database; no cut-off is given here.

The subject of series [1] is Trypanosoma cruzi. Kind of series: Trypanocidal activity against Trypanosoma cruzi Y in Swiss albino mouse blood after 24 hrs. The series is classed as functional, organism-based. An outline of the steps:
(§1)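 Blood was drawn by cardiac puncture from Swiss albino mice infected with T. cruzi Y strain at peak parasitaemia (day 7). It was diluted with healthy mouse blood to 2.10⁶ forms/mL. Compounds from DMSO stocks were tested at 100, 250 and 500, in triplicate, at 4 °C. Parasites were counted after 24 h against infected blood with matched DMSO. IC50 was converted to molar pIC50.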

The nature of series [2]: Cytotoxicity against BALB/c mouse peritoneal cavity cells at 100 ug/mL after 20 hrs by MTT assay. It is filed as cell-based. Summed up: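 Peritoneal cells came from male Balb/c mice (18–25 g). They were washed in RPMI and resuspended in RPMI with 10% FBS and antibiotics, with viable cells counted by Trypan blue. Cells at 2 × 10⁵/well were held 30 min at 37 °C, 5% CO₂, exposed to compound for 20 h, then given MTT for 4 h. Formazan was dissolved in DMSO and read at 490 nm. Viability was taken as % of control OD, with ≥5% death counted as cytotoxic.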
For orientation: Tetrazolium dyes change colour on reduction, which living cells bring about.

The subject of series [3] is Trypanosoma cruzi. Nature of the series: Trypanocidal activity against Trypanosoma cruzi Y in Swiss albino mouse blood at 500 ug/mL after 24 hrs. The series is classed as functional, organism-based. An outline of the steps: as §1

In the case of `CSc1ccc(/C=N/NC(=O)/C(=C/c2cnn(-c3ccccc3)c2)c2ccccc2)cc1`, the IC50 was 440 µM with Trypanosoma cruzi [1] (read-out: IC50) and 437 µM with Trypanosoma cruzi [1] (read-out: pIC50 (converted)). In addition, in series [2], the Activity came to 22.8%.

Consider `O=C(N/N=C/c1ccc([N+](=O)[O-])cc1)/C(=C/c1cnn(-c2ccccc2)c1)c1ccccc1`, for which the IC50 in the series with Trypanosoma cruzi [1] (read-out: IC50) is 30 µM; with Trypanosoma cruzi [1] (read-out: pIC50 (converted)) it was 28.2 µM. The compound also came in with an Activity in series [2] of 19.4%.

With `O=C(N/N=C/c1ccccc1)/C(=C/c1cnn(-c2ccccc2)c1)c1ccc(F)cc1`, the results for the IC50 in the series with Trypanosoma cruzi [1] (read-out: IC50) and in the series on Trypanosoma cruzi [1] (read-out: pIC50 (converted)) were 7830 µM and 7760 µM, respectively. The Activity in series [2] turned out to be 0%.

On to `CN(C)c1ccc(/C=N/NC(=O)/C(=C/c2cnn(-c3ccccc3)c2)c2ccc(F)cc2)cc1`, for which the IC50 with Trypanosoma cruzi [1] (read-out: IC50) was 890 µM; in the series on Trypanosoma cruzi [1] (read-out: pIC50 (converted)), 891 µM. For the same compound, in series [2], the Activity was 12.2%.

For the compound `CN(C)c1ccc(/C=N/NC(=O)/C(=C/c2cnn(-c3ccccc3)c2)c2ccc(O)cc2)cc1`, the IC50 in the series with Trypanosoma cruzi [1] (read-out: IC50) is 1880 µM; with Trypanosoma cruzi [1] (read-out: pIC50 (converted)), 1860 µM. In series [2], the Activity was determined as 12.94%.

In the case of `O=C(N/N=C/c1ccccc1)/C(=C/c1cnn(-c2ccccc2)c1)c1ccc(Br)cc1`, in the series with Trypanosoma cruzi [3], the IC50 result is on record as “Not Active” and the pIC50 result was “inactive”.

Regarding `NNC(=O)/C(=C/c1cnn(-c2ccccc2)c1)c1ccccc1`, the IC50 in the series on Trypanosoma cruzi [1] (read-out: IC50) was 2810 µM; in the series on Trypanosoma cruzi [1] (read-out: pIC50 (converted)) it was 2820 µM. This compound showed an Activity in series [2] of 0%.

Take `O=C(N/N=C/c1ccc(Cl)cc1)/C(=C/c1cnn(-c2ccccc2)c1)c1ccccc1`: the IC50 is 8590 µM with Trypanosoma cruzi [1] (read-out: IC50) and 8510 µM in the series on Trypanosoma cruzi [1] (read-out: pIC50 (converted)). Also, the Activity in series [2] turned out to be 0%.

Take `COc1ccc(/C=N/NC(=O)/C(=C/c2cnn(-c3ccccc3)c2)c2ccc(F)cc2)cc1`: the IC50 in the series with Trypanosoma cruzi [1] (read-out: IC50) is 340 µM; in the series with Trypanosoma cruzi [1] (read-out: pIC50 (converted)) it was 339 µM. Also, the Activity in series [2] came out at 14.8%.

For `COc1ccc(/C=N/NC(=O)/C(=C/c2cnn(-c3ccccc3)c2)c2ccccc2)cc1`, the IC50 in the series on Trypanosoma cruzi [1] (read-out: IC50) and in the series on Trypanosoma cruzi [1] (read-out: pIC50 (converted)) was 1510 µM throughout. This compound also showed an Activity in series [2] of 0%.

Turning to `CCOc1ccc(/C=N/NC(=O)/C(=C/c2cnn(-c3ccccc3)c2)c2ccccc2)cc1`, the IC50 in the series on Trypanosoma cruzi [1] (read-out: IC50) and in the series on Trypanosoma cruzi [1] (read-out: pIC50 (converted)) was 380 µM each time. Also, the Activity in series [2] came out at 0%.

On to `O=C(N/N=C/c1ccccc1)/C(=C/c1cnn(-c2ccccc2)c1)c1ccc(O)cc1`, for which the IC50 was 1360 µM in the series on Trypanosoma cruzi [1] (read-out: IC50) and 1350 µM in the series on Trypanosoma cruzi [1] (read-out: pIC50 (converted)). In series [2], the Activity turned out to be 9.64%.

Regarding `N#Cc1ccc(/C=N/NC(=O)/C(=C/c2cnn(-c3ccccc3)c2)c2ccccc2)cc1`, the IC50 in the series on Trypanosoma cruzi [1] (read-out: IC50) is 1870 µM; in the series with Trypanosoma cruzi [1] (read-out: pIC50 (converted)) it was 1860 µM. Moreover, the Activity in series [2] came to 0%.

Take `N#Cc1ccc(/C=N/NC(=O)/C(=C/c2cnn(-c3ccccc3)c2)c2ccc(F)cc2)cc1`: the figures for the IC50 with Trypanosoma cruzi [1] (read-out: IC50) and in the series with Trypanosoma cruzi [1] (read-out: pIC50 (converted)) were 50 µM and 53.7 µM, respectively. In series [2], this compound came in with an Activity of 0%.

Regarding `O=C(N/N=C/c1ccc(Br)cc1)/C(=C/c1cnn(-c2ccccc2)c1)c1ccccc1`, the IC50 was 1500 µM in the series on Trypanosoma cruzi [1] (read-out: IC50) and 1510 µM with Trypanosoma cruzi [1] (read-out: pIC50 (converted)). In series [2], this compound returned an Activity of 14.35%.

Consider `CN(C)c1ccc(/C=N/NC(=O)/C(=C/c2cnn(-c3ccccc3)c2)c2ccccc2)cc1`, for which the IC50 in the series on Trypanosoma cruzi [1] (read-out: IC50) and with Trypanosoma cruzi [1] (read-out: pIC50 (converted)) was 200 µM each time. The Activity in series [2] amounted to 0%.

For `N#Cc1ccc(/C=N/NC(=O)/C(=C/c2cnn(-c3ccccc3)c2)c2ccc(C(F)(F)F)cc2)cc1`, the IC50 in the series on Trypanosoma cruzi [1] (read-out: IC50) is 590 µM; in the series on Trypanosoma cruzi [1] (read-out: pIC50 (converted)), 589 µM. The compound also came in with an Activity in series [2] of 0%.

As for `O=C(N/N=C/c1ccc(Br)cc1)/C(=C/c1cnn(-c2ccccc2)c1)c1ccc(C(F)(F)F)cc1`, the IC50 is 620 µM with Trypanosoma cruzi [1] (read-out: IC50) and 617 µM with Trypanosoma cruzi [1] (read-out: pIC50 (converted)). The compound also showed an Activity in series [2] of 0%.

As to `COc1ccc(/C(=C\c2cnn(-c3ccccc3)c2)C(=O)N/N=C/c2ccc([N+](=O)[O-])cc2)cc1`, the IC50 is 980 µM with Trypanosoma cruzi [1] (read-out: IC50) and 977 µM in the series with Trypanosoma cruzi [1] (read-out: pIC50 (converted)). In series [2], this compound displayed an Activity of 11.22%.

As to `COc1ccc(/C(=C\c2cnn(-c3ccccc3)c2)C(=O)N/N=C/c2ccc(Br)cc2)cc1`, the IC50 was 930 µM with Trypanosoma cruzi [1] (read-out: IC50) and 933 µM with Trypanosoma cruzi [1] (read-out: pIC50 (converted)). The same compound yielded an Activity in series [2] of 0%.

Turning to `O=C(N/N=C/c1ccc(O)cc1)/C(=C/c1cnn(-c2ccccc2)c1)c1ccccc1`, the figures for the IC50 in the series with Trypanosoma cruzi [1] (read-out: IC50) and in the series with Trypanosoma cruzi [1] (read-out: pIC50 (converted)) were 760 µM and 759 µM, respectively. In series [2], this compound registered an Activity of 12.32%.

As for `COc1ccc(/C(=C\c2cnn(-c3ccccc3)c2)C(=O)N/N=C/c2ccc(C#N)cc2)cc1`, the IC50 in the series with Trypanosoma cruzi [1] (read-out: IC50) was 1310 µM; in the series on Trypanosoma cruzi [1] (read-out: pIC50 (converted)), 1320 µM. The compound also showed an Activity in series [2] of 14.35%.

Consider `O=C(N/N=C/c1ccccc1)/C(=C/c1cnn(-c2ccccc2)c1)c1ccccc1`, for which the IC50 in the series with Trypanosoma cruzi [1] (read-out: IC50) is 190 µM; with Trypanosoma cruzi [1] (read-out: pIC50 (converted)), 191 µM. The Activity in series [2] came out at 4%.

As to `O=C(N/N=C/c1ccc([N+](=O)[O-])cc1)/C(=C/c1cnn(-c2ccccc2)c1)c1ccc(C(F)(F)F)cc1`, the IC50 in the series on Trypanosoma cruzi [1] (read-out: IC50) is 750 µM; in the series on Trypanosoma cruzi [1] (read-out: pIC50 (converted)), 741 µM. For the same compound, the Activity in series [2] was 0%.

Take `CN(C)c1ccc(/C=N/NC(=O)/C(=C/c2cnn(-c3ccccc3)c2)c2ccc(C(F)(F)F)cc2)cc1`: the IC50 in the series on Trypanosoma cruzi [1] (read-out: IC50) is 920 µM; in the series with Trypanosoma cruzi [1] (read-out: pIC50 (converted)), 912 µM. For the same compound, the Activity in series [2] stood at 23.07%.

In the case of `O=C(N/N=C/c1ccc(F)cc1)/C(=C/c1cnn(-c2ccccc2)c1)c1ccccc1`, the IC50 was 2440 µM with Trypanosoma cruzi [1] (read-out: IC50) and 2450 µM in the series on Trypanosoma cruzi [1] (read-out: pIC50 (converted)). The compound also had an Activity in series [2] of 0%.

For the compound `COc1ccc(/C(=C\c2cnn(-c3ccccc3)c2)C(=O)N/N=C/c2ccc(O)cc2)cc1`, the IC50 in the series on Trypanosoma cruzi [1] (read-out: IC50) is 1420 µM; in the series with Trypanosoma cruzi [1] (read-out: pIC50 (converted)), 1410 µM. Further, the Activity in series [2] came out at 12.04%.

Turning to `CN(C)c1ccc(/C=N/NC(=O)/C(=C/c2cnn(-c3ccccc3)c2)c2ccc(Br)cc2)cc1`, the figures for the IC50 in the series with Trypanosoma cruzi [1] (read-out: IC50) and in the series with Trypanosoma cruzi [1] (read-out: pIC50 (converted)) were 700 µM and 708 µM, respectively. Also, the Activity in series [2] is 0%.
